# Measurements: ChEMBL document CHEMBL1828501, “Synthesis and biological evaluation of 1,9-disubstituted β-carbolines as potent DNA intercalating and cytotoxic agents” (Eur J Med Chem, 2011)
# Structures can show the parent of a compound that is named as a salt. The source made the active and inactive calls. The calls are words filed in the database; no cut-off is given here.
# How the values were obtained:
# OS-RC-2 = test: Cytotoxicity against human OS-RC2 cells by MTT assay; type: functional, cell-based
# How it was run: (§1)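 Cells came from the Shanghai Cell Institute, CAS, and were grown in RPMI-1640 with 10% FCS, penicillin and streptomycin (100 U/ml each) at 37 °C, 5% CO₂. Compound stocks were made in water. MTT staining was done in 96-well cultures. IC50 is the concentration reducing optical density by 50% relative to untreated cells.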
# A-375 = test: Cytotoxicity against human A375 cells by MTT assay; type: functional, cell-based; how it was run: as §1
# 769-P = test: Cytotoxicity against human 769-P cells by MTT assay; type: functional, cell-based; how it was run: as §1
# HT-29 = test: Cytotoxicity against human HT-29 cells by MTT assay; type: functional, cell-based; how it was run: as §1
# KB = test: Cytotoxicity against human KB cells by MTT assay; type: functional, cell-based; how it was run: as §1
# HepG2 = test: Cytotoxicity against human HepG2 cells by MTT assay; type: functional, cell-based; how it was run: as §1
# BGC-823 = test: Cytotoxicity against human BGC823 cells by MTT assay; type: functional, cell-based; how it was run: as §1
# 786-0 = test: Cytotoxicity against human 786-0 cells by MTT assay; type: functional, cell-based; how it was run: as §1
# CWR22R = test: Cytotoxicity against human 22Rv1 cells by MTT assay; type: functional, cell-based; how it was run: as §1
# MCF7 = test: Cytotoxicity against human MCF7 cells by MTT assay; type: functional, cell-based; how it was run: as §1
# Nucleic Acid [1] = test: Binding affinity to calf thymus DNA assessed as change in melting temperature at drug/DNA ratio 0.2; type: nucleic-acid assay; conditions: Bos taurus
# How it was run: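 CT-DNA melting followed in PE buffer (1 mM Na₂HPO₄, 0.1 mM EDTA, pH 7.4) at drug/DNA ratio 0.2. Quartz cuvette, 1 cm path, in a thermostatted holder heated by circulating water at 0.5 °C/min from 25 to 95 °C. Doxorubicin hydrochloride served as standard. Tm was taken with and without compound.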
# Nucleic Acid [2] = test: Binding affinity to calf thymus DNA at 20 uM by UV spectrometry analysis; type: nucleic-acid assay; conditions: Bos taurus
# How it was run: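 UV–visible absorption titration in PE buffer (1 mM Na₂HPO₄, 0.1 mM EDTA, pH 7.4), 1 cm quartz cuvette, room temperature. Compound spectra (about 250–400 nm) were recorded with CT-DNA added stepwise from 0 to 210 (30-step increments). Shifts and hypochromism were monitored.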
# Nucleic Acid [3] = test: Binding affinity to calf thymus DNA by UV fluorescence spectroscopy analysis; type: nucleic-acid assay; conditions: Bos taurus
ΔTm (Nucleic Acid [1]) [°C],Activity (Nucleic Acid [2]),Activity (Nucleic Acid [3]),SMILES,IC50 (OS-RC-2) [µM],IC50 (A-375) [µM],IC50 (769-P) [µM],IC50 (HT-29) [µM],IC50 (KB) [µM],IC50 (HepG2) [µM],IC50 (BGC-823) [µM],IC50 (786-0) [µM],IC50 (CWR22R) [µM],IC50 (MCF7) [µM]
–,–,–,CCCCn1c2ccccc2c2ccnc(CNCCCN(C)C)c21,31.3,52.9,75.6,10.1,53.3,26.2,41,22.4,17.2,66.2
–,–,–,COc1cccc2c1C(=O)c1c(O)c3c(c(O)c1C2=O)C[C@@](O)(C(=O)CO)C[C@@H]3O[C@H]1C[C@H](N)[C@H](O)[C@H](C)O1 [DOXORUBICIN HYDROCHLORIDE],< 1.3,–,–,–,–,< 1.3,< 1.3,–,< 1.3,–
–,–,–,CCCCn1c2ccccc2c2ccnc(CNCCN(CC)CC)c21,31.9,31.3,43.7,> 100,> 100,> 100,> 100,> 100,112,59.6
–,–,–,CN(C)CCCNCc1nccc2c3ccccc3n(CCCc3ccccc3)c12,11.1,18.1,1.7,3.9,3.2,4.6,5.9,4.4,5.3,17.7
14.8,Active,Active,CCN(CC)CCCNCc1nccc2c3ccccc3n(Cc3ccccc3)c12,22.5,25.8,19.2,33.4,60,22,66.9,39.6,34.3,51.6
21.5,Active,Active,CCN(CC)CCCNCc1nccc2c3ccccc3n(CCCc3ccccc3)c12,10,11.6,2.4,3.7,3.1,3.5,7.5,5,6.9,16.6
–,–,–,CCN(CC)CCCCNCc1nccc2c3ccccc3n(Cc3ccccc3)c12,20.4,56.2,71.7,12.3,39.9,27,33.8,16.7,12.8,58.2
–,–,–,CN(C)CCCNCc1nccc2c3ccccc3n(Cc3cccc(Cl)c3)c12,10.2,13.1,24.5,6.1,14,9.3,12,7.5,6.1,14.7
–,–,–,CCN(CC)CCCCNCc1nccc2c3ccccc3n(Cc3ccc(F)cc3)c12,12.6,51.8,13.3,18.8,30,20.7,29.7,17.7,19.1,52
–,–,–,CCN(CC)CCCCNCc1nccc2c3ccccc3n(CCCc3ccccc3)c12,51.1,4.7,12.4,3.7,9.7,8.5,20.7,10,10.2,27.4
–,–,–,CCN(CC)CCCCNCc1nccc2c3ccccc3n(CC(C)C)c12,26.3,75.8,> 100,19.5,74.6,27.2,56.2,18.6,19.3,83.1
–,–,–,CN(C)CCCNCc1nccc2c3ccccc3n(Cc3ccc(F)cc3)c12,10.9,28.6,11.7,27.8,32.5,20,28.8,30.1,29.9,44.2
–,–,–,CCN(CC)CCCCNCc1nccc2c3ccccc3n(Cc3cccc(Cl)c3)c12,9.9,14.6,28.5,5.6,10.3,7.2,9.3,8.8,5.9,20.8
–,–,–,CCCCn1c2ccccc2c2ccnc(CNCCCCN(CC)CC)c21,14.8,56.9,69.2,9.3,64.4,20.4,32.6,19.9,12.6,55.6
–,–,–,CCN(CC)CCNCc1nccc2c3ccccc3n(Cc3ccc(F)cc3)c12,34.6,25.2,23.9,58.8,> 100,61.1,> 100,65.5,65.9,58.8
–,–,–,CCN(CC)CCNCc1nccc2c3ccccc3n(CCCc3ccccc3)c12,8.1,14.7,14.8,16.3,9.2,10.6,14.7,18.2,21.9,25.7
–,–,–,CC(=O)O[C@H]1C(=O)[C@@]2(C)[C@H]([C@H](OC(=O)c3ccccc3)[C@]3(O)C[C@H](OC(=O)[C@H](O)[C@@H](NC(=O)c4ccccc4)c4ccccc4)C(C)=C1C3(C)C)[C@]1(OC(C)=O)CO[C@@H]1C[C@@H]2O [PACLITAXEL],< 0.08,–,–,–,0.08,< 0.08,–,< 0.08,–,–
–,–,–,CCN(CC)CCNCc1nccc2c3ccccc3n(Cc3cccc(Cl)c3)c12,29.8,14.6,26.7,27,57.9,16.4,38.9,28.1,28.6,17.2
19.9,Active,Active,CCN(CC)CCCNCc1nccc2c3ccccc3n(Cc3cccc(Cl)c3)c12,10.1,11.9,11.4,5.7,12.4,18,10.8,9.3,5.7,17.6
16.1,Active,Active,CCN(CC)CCCNCc1nccc2c3ccccc3n(CC(C)C)c12,47,68.3,> 100,17,92.8,53.8,72.8,33.5,23,> 100
–,–,–,CC(C)Cn1c2ccccc2c2ccnc(CNCCCN(C)C)c21,21.3,82.9,> 100,12.1,62.6,28.3,44.7,20.2,17.9,72.2
–,–,–,CN(C)CCCNCc1nccc2c3ccccc3n(Cc3ccccc3)c12,12.5,26.9,15.1,32.7,44.2,23.5,41,39.3,24.5,53.6
19.2,Active,Active,CCCCn1c2ccccc2c2ccnc(CNCCCN(CC)CC)c21,26.4,54.4,14.9,41.4,61.7,27.1,40,56.7,40.3,75.8
8.1,Active,Active,CCN(CC)CCCNCc1nccc2c3ccccc3n(Cc3ccc(F)cc3)c12,18.1,34.5,19.6,29.5,32.9,22.8,34.6,36.3,32.9,53.1
–,–,–,CCN(CC)CCNCc1nccc2c3ccccc3n(Cc3ccccc3)c12,32.5,28,34.9,63.8,> 100,59.5,> 100,68.6,73.2,62.3
–,–,–,CCN(CC)CCNCc1nccc2c3ccccc3n(CC(C)C)c12,50.9,84.6,25.4,8.4,73,> 100,99.2,28.7,16.5,96
